# Reference: ChEMBL document CHEMBL1134499, “Structure-activity relationships of 1,4-dihydro-(1H,4H)-quinoxaline-2,3-diones as N-methyl-D-aspartate (glycine site) receptor antagonists. 1. Heterocyclic substituted 5-alkyl derivatives” (J Med Chem, 2001)
# Assays:
# [1] = biological target: Glutamate NMDA receptor; test: Binding affinity at glycine binding site of NMDA receptor in rat cortical membranes by [3H]L-689,560 displacement.; type: cell membranes, Membrane
# [2] = Solubility in 0.1 M aqueous D-arginine at pH 9
# [3] = test system: Mus musculus; test: Ability to prevent NMDA-induced hyperlocomotion in the mouse following iv administration of 30 mg/kg dose; 10/10; type: functional
# [4] = test system: Mus musculus; test: Ability to prevent NMDA-induced hyperlocomotion in the mouse following iv administration of 10 mg/kg dose; 5/10; type: functional
# [5] = species on record: Rattus norvegicus; test: Inhibition of NMDA-induced depolarizations in rat cortical wedges.; type: functional
# [6] = Solubility in 0.1 m aqueous D-arginine at pH 9; type: physicochemical
# [7] = test system: Mus musculus; test: Ability to prevent NMDA-induced hyperlocomotion in the mouse following iv administration of 20 mg/kg dose; 0/6; type: functional
# [8] = Solubility in water at pH 4-5; type: physicochemical
# [9] = test system: Mus musculus; test: Ability to prevent NMDA-induced hyperlocomotion in the mouse following iv administration of 20 mg/kg dose; 1/9; type: functional
# [10] = test system: Mus musculus; test: Ability to prevent NMDA-induced hyperlocomotion in the mouse following iv administration of 20 mg/kg dose; 6/9; type: functional
# How it was run: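 CD1 mice (25-30 g) received NMDA 300 mg/kg sc. Test compound was given iv via a tail vein 15 min before NMDA, dissolved in buffered saline (pH 7-9) or 0.1 M aqueous D-arginine; saline-dosed controls; usually 9-10 mice per dose. Time to onset and duration of hyperlocomotion recorded up to 15 min. Score = number of animals reaching 15 min post-NMDA.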
# [11] = test system: Mus musculus; test: Ability to prevent NMDA-induced hyperlocomotion in the mouse following iv administration of 20 mg/kg dose; 0/9; type: functional
# [12] = test system: Mus musculus; test: Ability to prevent NMDA-induced hyperlocomotion in the mouse following iv administration of 3 mg/kg dose; 0/9; type: functional
# [13] = test system: Mus musculus; test: Ability to prevent NMDA-induced hyperlocomotion in the mouse following iv administration of 30 mg/kg dose; 5/9; type: functional
# [14] = test system: Mus musculus; test: Ability to prevent NMDA-induced hyperlocomotion in the mouse following iv administration of 10 mg/kg dose; 2/9; type: functional
# [15] = test system: Mus musculus; test: Ability to prevent NMDA-induced hyperlocomotion in the mouse following iv administration of 15 mg/kg dose; 3/10; type: functional
# [16] = test system: Mus musculus; test: Ability to prevent NMDA-induced hyperlocomotion in the mouse following iv administration of 3 mg/kg dose; 3/10; type: functional
smiles,measurement,setting,value
Oc1nc2cc(Cl)c(Cl)c(Cn3cncn3)c2nc1O,IC50,[1],0.025 µM
same,solubility,[2],< 10 µg/mL
Cn1nnc(Cc2c(Cl)c(Cl)cc3nc(O)c(O)nc23)n1,IC50,[1],0.078 µM
C[C@@H]1CN(O)C(=O)[C@@H]1N,No. protected/ No.dosed,[3],10
same,No. protected/ No.dosed,[4],5
same,IC50,[1],1.2 µM
same,EC50,[5],16 µM
CCC(c1c(Cl)c(Cl)cc2nc(O)c(O)nc12)n1ccnn1 (stereo unspecified),solubility,[6],< 1000 µg/mL
same,No. protected/ No.dosed,[7],0
same,IC50,[1],0.00075 µM
same,EC50,[5],0.29 µM
"Oc1nc2cc(Cl)c(Cl)cc2nc1O [2,3-DIHYDROXY-6,7-DICHLOROQUINOXALINE]",IC50,[1],2 µM
CN1CCN(Cc2cn(Cc3c(Cl)c(Cl)cc4nc(O)c(O)nc34)nn2)CC1,solubility,[8],> 10000 µg/mL
same,No. protected/ No.dosed,[9],1
same,IC50,[1],0.0076 µM
same,EC50,[5],0.088 µM
Oc1nc2cc(Cl)c(Cl)c(Cn3cccn3)c2nc1O,IC50,[1],0.005 µM
same,solubility,[2],< 10 µg/mL
CCCn1cnc(Cc2c(Cl)c(Cl)cc3nc(O)c(O)nc23)c1,solubility,[8],> 10000 µg/mL
same,No. protected/ No.dosed,[10],6
same,IC50,[1],0.0044 µM
same,EC50,[5],0.35 µM
CCN(CC)Cc1cn(Cc2c(Cl)c(Cl)cc3nc(O)c(O)nc23)nn1,No. protected/ No.dosed,[11],0
same,IC50,[1],0.006 µM
same,EC50,[5],0.15 µM
CCC(c1c(Cl)c(Cl)cc2nc(O)c(O)nc12)n1cnnc1 (stereo unspecified),solubility,[6],> 5000 µg/mL
same,No. protected/ No.dosed,[10],6
same,No. protected/ No.dosed,[12],0
same,No. protected/ No.dosed,[13],5
same,No. protected/ No.dosed,[14],2
same,IC50,[1],0.0026 µM
same,EC50,[5],0.09 µM
O=c1[nH]c2cc(Cl)c(Cl)c([N+](=O)[O-])c2[nH]c1=O [LICOSTINEL],No. protected/ No.dosed,[15],3
same,No. protected/ No.dosed,[16],3
same,No. protected/ No.dosed,[4],5
same,IC50,[1],0.0014 µM
same,EC50,[5],1.1 µM
Oc1nc2cc(Cl)c(Cl)c(Cn3cnnc3)c2nc1O,IC50,[1],0.081 µM
same,EC50,[5],1.09 µM
CCC(c1c(Cl)c(Cl)cc2nc(O)c(O)nc12)n1ccnc1 (stereo unspecified),No. protected/ No.dosed,[11],0
same,IC50,[1],0.0031 µM
same,EC50,[5],0.09 µM
Cc1ncnn1Cc1c(Cl)c(Cl)cc2nc(O)c(O)nc12,IC50,[1],0.19 µM
Cc1nccn1Cc1c(Cl)c(Cl)cc2nc(O)c(O)nc12,IC50,[1],0.109 µM
Oc1nc2cc(Cl)c(Cl)c(Cn3ccnc3)c2nc1O,IC50,[1],0.023 µM
same,EC50,[5],1.3 µM
Oc1nc2cc(Cl)c(Cl)c(Cc3ccccn3)c2nc1O,solubility,[8],< 1000 µg/mL
same,IC50,[1],0.03 µM
same,EC50,[5],4.1 µM
Cc1ncn(Cc2c(Cl)c(Cl)cc3nc(O)c(O)nc23)n1,IC50,[1],0.024 µM
same,EC50,[5],0.64 µM
CCC(c1c(Cl)c(Cl)cc2nc(O)c(O)nc12)n1cncn1 (stereo unspecified),solubility,[6],~1000 µg/mL
same,IC50,[1],0.004 µM
same,EC50,[5],0.42 µM
Oc1nc2cc(Cl)c(Cl)c(Cn3ccnn3)c2nc1O,IC50,[1],0.001 µM
same,EC50,[5],0.35 µM
